Assay results published in ChEMBL document CHEMBL5247578, “Effective synthesis of benzimidazoles-imidazo[1,2-a]pyrazine conjugates: A comparative study of mono-and bis-benzimidazoles for antitumor activity” (Eur J Med Chem, 2019).

Assays:
[1] = tested on: HL-60; assay: Antiproliferative activity against human HL-60 cells assessed as cell growth inhibition by measuring lethal concentration incubated for 48 hrs by sulforhodamine B assay; assay type: functional; settings: read-out: LC50 (the source's name)
[2] = tested on: IGROV-1; assay: Antiproliferative activity against human IGROV-1 cells assessed as cell growth at 0.000001 M incubated for 48 hrs by SRB assay relative to control; assay type: functional; settings: read-out: Activity
[3] = tested on: HCC 2998; assay: Antiproliferative activity against human HCC 2998 cells assessed as cell growth inhibition by measuring lethal concentration incubated for 48 hrs by sulforhodamine B assay; assay type: functional; settings: read-out: LC50 (the source's name)
[4] = tested on: SNB-19; assay: Antiproliferative activity against human SNB-19 cells assessed as cell growth inhibition by measuring lethal concentration incubated for 48 hrs by sulforhodamine B assay; assay type: functional; settings: read-out: LC50 (the source's name)
Method in brief: (§1)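 NCI-60 five-dose screen (10^-4 to 10^-8 M, 10-fold dilutions; DMSO stocks). Cells in RPMI 1640 with 5% FBS and 2 mM L-glutamine, preincubated 24 h, then exposed 48 h at 37 °C, 5% CO2. Fixed with cold TCA, stained with 0.4% SRB, absorbance read at 515 nm. Time-zero plates used as reference. LC50 taken from [(Ti-Tz)/Tz]×100 […].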

[5] = tested on: HCT-116; assay: Antiproliferative activity against human HCT-116 cells assessed as cell growth at 0.00000001 M incubated for 48 hrs by SRB assay relative to control; assay type: functional; settings: dose 10 nM, read-out: Activity
Method in brief: (§2)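 NCI-60 five-dose screen (10^-4 to 10^-8 M). Cells grown in RPMI 1640 with 5% FBS and 2 mM L-glutamine, plated at 5,000-40,000 cells/well and preincubated 24 h. Drug given from DMSO stock, then 48 h at 37 °C, 5% CO2. For adherent lines, cells fixed with cold TCA, SRB-stained and read at 515 nm. Percent growth taken against time-zero and untreated control.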

[6] = tested on: Hs-578T; assay: Antiproliferative activity against human Hs-578T cells assessed as cell growth inhibition by measuring lethal concentration incubated for 48 hrs by sulforhodamine B assay; assay type: functional; settings: read-out: LC50 (the source's name)
[7] = tested on: NCI-H460; assay: Growth inhibition against human NCI-H460 cells incubated for 48 hrs by sulforhodamine B assay; assay type: functional
[8] = tested on: Malme-3M; assay: Antiproliferative activity against human Malme-3M cells assessed as cell growth at 0.0001 M incubated for 48 hrs by SRB assay relative to control; assay type: functional; settings: read-out: Activity
[9] = tested on: UACC-62; assay: Antiproliferative activity against human UACC-62 cells assessed as cell growth at 0.00000001 M incubated for 48 hrs by SRB assay relative to control; assay type: functional; settings: dose 10 nM, read-out: Activity
[10] = tested on: UACC-257; assay: Growth inhibition against human UACC-257 cells assessed as total growth inhibitory concentration incubated for 48 hrs by sulforhodamine B assay; assay type: functional
[11] = tested on: SK-MEL-28; assay: Antiproliferative activity against human SK-MEL-28 cells assessed as cell growth at 0.00000001 M incubated for 48 hrs by SRB assay relative to control; assay type: functional; settings: dose 10 nM, read-out: Activity
[12] = target: Albumin (Bos taurus, UniProt P02769); assay: Binding affinity to bovine serum albumin assessed as Stern-Volmer quenching constant by fluorescence spectroscopic method; settings: cattle
Albumin, sequence (P02769 whole entry): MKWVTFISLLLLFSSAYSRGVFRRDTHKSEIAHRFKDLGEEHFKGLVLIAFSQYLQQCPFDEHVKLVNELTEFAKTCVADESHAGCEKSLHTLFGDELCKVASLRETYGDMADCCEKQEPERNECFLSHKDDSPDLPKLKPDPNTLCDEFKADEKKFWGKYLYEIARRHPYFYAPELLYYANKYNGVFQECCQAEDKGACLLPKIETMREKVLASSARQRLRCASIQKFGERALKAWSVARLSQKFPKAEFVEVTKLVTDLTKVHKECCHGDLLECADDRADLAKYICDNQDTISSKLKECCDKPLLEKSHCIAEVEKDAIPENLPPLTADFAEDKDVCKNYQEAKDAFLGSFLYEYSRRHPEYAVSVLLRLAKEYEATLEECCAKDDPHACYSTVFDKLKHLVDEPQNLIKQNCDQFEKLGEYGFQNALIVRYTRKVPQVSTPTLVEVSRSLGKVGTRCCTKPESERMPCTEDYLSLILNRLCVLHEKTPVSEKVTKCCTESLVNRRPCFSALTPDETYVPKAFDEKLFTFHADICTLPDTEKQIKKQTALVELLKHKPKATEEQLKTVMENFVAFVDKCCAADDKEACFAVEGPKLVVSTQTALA

[13] = tested on: Hs-578T; assay: Growth inhibition against human Hs-578T cells incubated for 48 hrs by sulforhodamine B assay; assay type: functional
[14] = tested on: NCI/ADR-RES; assay: Antiproliferative activity against human NCI/ADR-RES cells assessed as cell growth at 0.0000001 M incubated for 48 hrs by SRB assay relative to control; assay type: functional; settings: dose 100 nM, read-out: Activity
[15] = tested on: Malme-3M; assay: Antiproliferative activity against human Malme-3M cells assessed as cell growth at 0.00001 M incubated for 48 hrs by SRB assay relative to control; assay type: functional; settings: read-out: Activity
[16] = tested on: SK-OV-3; assay: Antiproliferative activity against human SK-OV-3 cells assessed as cell growth at 0.0001 M incubated for 48 hrs by SRB assay relative to control; assay type: functional; settings: read-out: Activity
[17] = tested on: UO-31; assay: Antiproliferative activity against human UO-31 cells assessed as cell growth at 0.00000001 M incubated for 48 hrs by SRB assay relative to control; assay type: functional; settings: dose 10 nM, read-out: Activity
[18] = tested on: M14; assay: Antiproliferative activity against human M14 cells assessed as cell growth at 0.00000001 M incubated for 48 hrs by SRB assay relative to control; assay type: functional; settings: dose 10 nM, read-out: Activity
[19] = tested on: Calf thymus DNA; assay: Displacement of ethidium bromide from calf thymus DNA assessed as quenching constant upto 85 uM by fluorescence based spectroscopic analysis; assay type: nucleic-acid assay; settings: Bos taurus
[20] = tested on: NCI-H522; assay: Antiproliferative activity against human NCI-H522 cells assessed as cell growth at 0.000001 M incubated for 48 hrs by SRB assay relative to control; assay type: functional; settings: read-out: Activity
[21] = tested on: SK-MEL-28; assay: Antiproliferative activity against human SK-MEL-28 cells assessed as cell growth at 0.0000001 M incubated for 48 hrs by SRB assay relative to control; assay type: functional; settings: dose 100 nM, read-out: Activity
[22] = tested on: HCC 2998; assay: Antiproliferative activity against human HCC 2998 cells assessed as cell growth at 0.00001 M incubated for 48 hrs by SRB assay relative to control; assay type: functional; settings: read-out: Activity; method in brief: as §2
[23] = tested on: NCI-H460; assay: Antiproliferative activity against human NCI-H460 cells assessed as cell growth at 0.0000001 M incubated for 48 hrs by SRB assay relative to control; assay type: functional; settings: dose 100 nM, read-out: Activity
[24] = tested on: IGROV-1; assay: Growth inhibition against human IGROV-1 cells assessed as total growth inhibitory concentration incubated for 48 hrs by sulforhodamine B assay; assay type: functional
[25] = tested on: HOP-92; assay: Antiproliferative activity against human HOP-92 cells assessed as cell growth at 0.0001 M incubated for 48 hrs by SRB assay relative to control; assay type: functional; settings: read-out: Activity; method in brief: as §2
[26] = tested on: HCT-15; assay: Antiproliferative activity against human HCT-15 cells assessed as cell growth at 0.0000001 M incubated for 48 hrs by SRB assay relative to control; assay type: functional; settings: dose 100 nM, read-out: Activity; method in brief: as §2
[27] = tested on: SR; assay: Antiproliferative activity against human SR cells assessed as cell growth at 0.0000001 M incubated for 48 hrs by SRB assay relative to control; assay type: functional; settings: dose 100 nM, read-out: Activity
[28] = tested on: T47D; assay: Growth inhibition against human T47D cells incubated for 48 hrs by sulforhodamine B assay; assay type: functional
[29] = tested on: MCF7; assay: Antiproliferative activity against human MCF7 cells assessed as cell growth at 0.0001 M incubated for 48 hrs by SRB assay relative to control; assay type: functional; settings: read-out: Activity
[30] = tested on: BT-549; assay: Growth inhibition against human BT-549 cells assessed as total growth inhibitory concentration incubated for 48 hrs by sulforhodamine B assay; assay type: functional
[31] = tested on: U-251; assay: Antiproliferative activity against human U-251 cells assessed as cell growth inhibition by measuring lethal concentration incubated for 48 hrs by sulforhodamine B assay; assay type: functional; settings: read-out: LC50 (the source's name); method in brief: as §1
[32] = tested on: EKVX; assay: Antiproliferative activity against human EKVX cells assessed as cell growth at 0.00001 M incubated for 48 hrs by SRB assay relative to control; assay type: functional; settings: read-out: Activity; method in brief: as §2
[33] = tested on: OVCAR-5; assay: Antiproliferative activity against human OVCAR-5 cells assessed as cell growth inhibition by measuring lethal concentration incubated for 48 hrs by sulforhodamine B assay; assay type: functional; settings: read-out: LC50 (the source's name)

`c1ccc(Cn2cnc3ccc(-c4nc(-c5ccc6c(c5)ncn6C5CCCCC5)cn5ccnc45)cc32)cc1` was tested, and the CC50 [1] was over 100 µM, the growth at 1 µM [2] was 73% and the CC50 [3] was 6.12 µM. The CC50 [4] was over 100 µM, the growth at 0.01 µM [5] was 89% and the CC50 [6] was over 100 µM. For the same compound, the GI50 [7] was 2.3 µM, the growth at 100 µM [8] was 23% and the growth at 0.01 µM [9] was 92%. For the same compound, the TGI [10] was 4.31 µM, the growth at 0.01 µM [11] was 94% and the KSV [12] was 1.14 10^5/M. The GI50 [13] was 2.71 µM, the growth at 0.1 µM [14] was 97% and the growth at 10 µM [15] was -10%. For the same compound, the growth at 100 µM [16] was 6%, the growth at 0.01 µM [17] was 91% and the growth at 0.01 µM [18] was 87%. For the same compound, the Kq [19] was 0.74 10^12/M/s, the growth at 1 µM [20] was 88% and the growth at 0.1 µM [21] was 96%. For the same compound, the growth at 10 µM [22] was -92%, the growth at 0.1 µM [23] was 108% and the TGI [24] was over 100 µM. The growth at 100 µM [25] was -80%, the growth at 0.1 µM [26] was 96% and the growth at 0.1 µM [27] was 98%. It also gave a GI50 [28] of 1.49 µM, a growth at 100 µM [29] of 8% and a TGI [30] of 2.68 µM. The CC50 [31] was over 100 µM, the growth at 10 µM [32] was -31% and the CC50 [33] was over 100 µM.
`COc1ccc(-c2cn3ccnc3c(-c3ccc4ncn(C5CCCCC5)c4c3)n2)cc1` gave a CC50 [1] of over 100 µM, a growth at 1 µM [2] of 49% and a CC50 [3] of over 100 µM. The CC50 [4] was over 100 µM, the growth at 0.01 µM [5] was 95% and the CC50 [6] was over 100 µM. It also gave a GI50 [7] of 0.622 µM, a growth at 100 µM [8] of 49% and a growth at 0.01 µM [9] of 94%. For the same compound, the TGI [10] was over 100 µM, the growth at 0.01 µM [11] was 94% and the KSV [12] was 1.16 10^5/M. The GI50 [13] was 1.16 µM, the growth at 0.1 µM [14] was 94% and the growth at 10 µM [15] was 51%. The growth at 100 µM [16] was -2%, the growth at 0.01 µM [17] was 91% and the growth at 0.01 µM [18] was 99%. For the same compound, the Kq [19] was 0.82 10^12/M/s, the growth at 1 µM [20] was 28% and the growth at 0.1 µM [21] was 95%. The growth at 10 µM [22] was 9%, the growth at 0.1 µM [23] was 107% and the TGI [24] was over 100 µM. It also gave a growth at 100 µM [25] of 9%, a growth at 0.1 µM [26] of 99% and a growth at 0.1 µM [27] of 91%. For the same compound, the GI50 [28] was 0.76 µM, the growth at 100 µM [29] was 24% and the TGI [30] was 3.91 µM. The CC50 [31] was over 100 µM, the growth at 10 µM [32] was 25% and the CC50 [33] was over 100 µM.
